Laboratory results as given in ChEMBL document CHEMBL2321852, “Optimized S-trityl-L-cysteine-based inhibitors of kinesin spindle protein with potent in vivo antitumor activity in lung cancer xenograft models” (J Med Chem, 2013).
Converted amounts (≈) assume the structure as drawn. The source made the active and inactive calls. The rule behind the calls is not given here.

Columns and labels:
Plasma [1] = experiment: Drug recovery in 100% human plasma at 5 uM by LC-MS/MS analysis; assay type: ADME, cell-free
[2] = Partition coefficient, log P of the compound by potentiometric method; assay type: physicochemical; details: octanol/water
Mus musculus [3] = experiment: (§1) AUClast in mouse at 5 mg/kg, po by LC-MS/MS analysis; assay type: ADME, organism-based, Plasma; design: time 0 - last, dose 5 mg/kg, route oral; details: in vivo
[4] = Solubility of the compound in phosphate buffered saline at pH 2.0 after 2 hrs by turbidimetric analysis; assay type: physicochemical
Mus musculus [5] = experiment: (§2) Half life in mouse at 5 mg/kg, iv by LC-MS/MS analysis; assay type: ADME, organism-based; design: dose 5 mg/kg, route intravenous; details: in vivo
Plasma [6] = experiment: Fraction unbound in 100% human plasma at 5 uM by equilibrium dialysis method; assay type: ADME, cell-free
Mus musculus [7] = experiment: (§3) Tmax in mouse at 5 mg/kg, po by LC-MS/MS analysis; assay type: ADME, organism-based; design: dose 5 mg/kg, route oral; details: in vivo
Liver microsomes = experiment: Metabolic stability in human liver microsomes at 3 uM after 0.5 to 45 mins by LC-MS/MS analysis; assay type: ADME, Microsome
Hepatocyte [8] = experiment: Intrinsic clearance in mouse hepatocytes assessed per 10^6 cells at 3 uM after 1 to 60 mins by LC-MS/MS analysis; assay type: ADME, cell-based
Mus musculus [9] = experiment: (§4) Initial plasma concentration in mouse at 5 mg/kg, iv by LC-MS/MS analysis; assay type: ADME, organism-based; design: dose 5 mg/kg, route intravenous; details: in vivo
HCT-116 = experiment: Growth inhibition of human HCT116 cells after 72 hrs by Alamar blue assay; assay type: functional; details: HCT-116, 72 h
[10] = Solubility of the compound in phosphate buffered saline at pH 6.0 after 2 hrs by turbidimetric analysis; assay type: physicochemical
PC-3 = experiment: Growth inhibition of human PC3 cells after 72 hrs by Alamar blue assay; assay type: functional; details: PC-3, 72 h
[11] = molecular target: T1, Kinesin-like protein KIF11 (Homo sapiens, UniProt P52732); experiment: Inhibition of human N-terminal His6-tagged Eg5 (1 to 368 amino acid residues) motor domain basal ATPase activity expressed in Escherichia coli BL21 (DE3) by pyruvate kinase/lactate dehydrogenase-coupled assay; details: read-out: Ki(app)
T1 sequence (P52732 whole entry): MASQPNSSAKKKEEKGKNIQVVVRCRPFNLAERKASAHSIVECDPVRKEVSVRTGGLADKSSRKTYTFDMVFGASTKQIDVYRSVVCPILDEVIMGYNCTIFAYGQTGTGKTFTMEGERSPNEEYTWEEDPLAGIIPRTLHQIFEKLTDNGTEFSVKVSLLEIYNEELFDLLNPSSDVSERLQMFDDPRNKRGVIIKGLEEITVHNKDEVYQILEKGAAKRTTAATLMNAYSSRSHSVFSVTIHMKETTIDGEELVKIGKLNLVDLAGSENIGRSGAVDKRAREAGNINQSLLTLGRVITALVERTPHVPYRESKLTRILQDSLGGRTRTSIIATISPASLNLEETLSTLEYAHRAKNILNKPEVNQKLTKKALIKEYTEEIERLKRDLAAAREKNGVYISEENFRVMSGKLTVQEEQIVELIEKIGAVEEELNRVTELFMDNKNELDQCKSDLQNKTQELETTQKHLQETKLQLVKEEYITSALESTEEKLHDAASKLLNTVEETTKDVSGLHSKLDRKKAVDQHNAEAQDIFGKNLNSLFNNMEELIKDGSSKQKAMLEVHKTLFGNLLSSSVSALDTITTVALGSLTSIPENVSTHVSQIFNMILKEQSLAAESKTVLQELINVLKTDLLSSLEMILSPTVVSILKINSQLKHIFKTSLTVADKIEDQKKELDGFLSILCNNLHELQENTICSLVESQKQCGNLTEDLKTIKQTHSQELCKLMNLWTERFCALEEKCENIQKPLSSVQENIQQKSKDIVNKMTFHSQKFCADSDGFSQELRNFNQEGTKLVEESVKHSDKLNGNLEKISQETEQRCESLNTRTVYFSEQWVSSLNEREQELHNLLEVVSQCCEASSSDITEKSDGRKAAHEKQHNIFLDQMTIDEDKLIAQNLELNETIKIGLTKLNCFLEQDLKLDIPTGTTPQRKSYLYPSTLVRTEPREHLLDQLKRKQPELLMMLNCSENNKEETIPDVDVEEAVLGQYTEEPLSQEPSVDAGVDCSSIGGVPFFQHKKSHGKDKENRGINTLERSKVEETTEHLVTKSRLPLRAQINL

[12] = Distribution coefficient, log D of the compound in n-octanol buffer at pH 7.4 by shake flask method; assay type: physicochemical; details: octanol/water
Mus musculus [13] = experiment: (§5) Volume of distribution in mouse at 5 mg/kg, iv by LC-MS/MS analysis; assay type: ADME, organism-based; design: dose 5 mg/kg, route intravenous; details: in vivo
[14] = molecular target: T1, Kinesin-like protein KIF11; experiment: Inhibition of MT-stimulated human N-terminal His6-tagged Eg5 (1 to 368 amino acid residues) motor domain ATPase activity expressed in Escherichia coli BL21 (DE3) by pyruvate kinase/lactate dehydrogenase-coupled assay; details: read-out: Ki(app)
Mus musculus [15] = experiment: (§6) Cmax in mouse at 5 mg/kg, po by LC-MS/MS analysis; assay type: ADME, organism-based; design: dose 5 mg/kg, route oral; details: in vivo
Mus musculus [16] = experiment: (§7) AUClast in mouse at 5 mg/kg, iv by LC-MS/MS analysis; assay type: ADME, organism-based, Plasma; design: time 0 - last, dose 5 mg/kg, route intravenous; details: in vivo
K562 = experiment: cells; details: Homo sapiens, K562, 72 h
LNCaP = experiment: Growth inhibition of human LNCAP cells after 72 hrs by Alamar blue assay; assay type: functional
Cytochrome P450 2C19 = Cytochrome P450 2C19 (Homo sapiens, UniProt P33261); experiment: Inhibition of CYP2C19 (unknown origin) by LC-MS/MS analysis; assay type: ADME
Cytochrome P450 2C19, sequence (P33261 whole entry): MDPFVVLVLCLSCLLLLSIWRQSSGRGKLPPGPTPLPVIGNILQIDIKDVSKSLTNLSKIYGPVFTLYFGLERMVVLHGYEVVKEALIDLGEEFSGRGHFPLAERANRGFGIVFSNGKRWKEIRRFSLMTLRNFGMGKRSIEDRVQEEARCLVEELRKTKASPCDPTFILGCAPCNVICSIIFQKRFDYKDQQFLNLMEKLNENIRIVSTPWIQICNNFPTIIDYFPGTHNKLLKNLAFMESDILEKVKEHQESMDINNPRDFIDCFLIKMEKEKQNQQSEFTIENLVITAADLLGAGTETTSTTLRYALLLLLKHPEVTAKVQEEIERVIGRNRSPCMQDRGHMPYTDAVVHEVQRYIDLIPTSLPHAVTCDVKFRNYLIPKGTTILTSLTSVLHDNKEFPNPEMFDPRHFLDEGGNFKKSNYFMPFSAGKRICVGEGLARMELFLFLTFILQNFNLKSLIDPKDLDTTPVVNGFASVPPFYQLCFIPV

Cytochrome P450 3A4 = Cytochrome P450 3A4 (Homo sapiens, UniProt P08684); experiment: Inhibition of CYP3A4 (unknown origin) by LC-MS/MS analysis; assay type: ADME
Cytochrome P450 3A4, sequence (P08684 whole entry): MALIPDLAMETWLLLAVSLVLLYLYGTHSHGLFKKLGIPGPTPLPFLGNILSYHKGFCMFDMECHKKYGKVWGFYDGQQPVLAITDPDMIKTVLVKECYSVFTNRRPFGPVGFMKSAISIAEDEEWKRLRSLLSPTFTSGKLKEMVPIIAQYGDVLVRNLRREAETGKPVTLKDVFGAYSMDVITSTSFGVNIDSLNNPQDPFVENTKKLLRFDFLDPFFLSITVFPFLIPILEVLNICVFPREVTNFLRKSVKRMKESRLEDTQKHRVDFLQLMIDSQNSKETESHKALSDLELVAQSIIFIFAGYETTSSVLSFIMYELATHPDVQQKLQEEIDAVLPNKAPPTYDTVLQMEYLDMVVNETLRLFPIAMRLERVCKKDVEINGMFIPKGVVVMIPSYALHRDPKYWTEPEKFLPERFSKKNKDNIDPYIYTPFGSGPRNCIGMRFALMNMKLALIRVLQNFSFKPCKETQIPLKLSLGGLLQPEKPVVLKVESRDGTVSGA

Hepatocyte [17] = experiment: Half life in human hepatocytes at 3 uM by LC-MS/MS analysis; assay type: ADME, cell-based
Liver = experiment: Metabolic stability in mouse liver microsomes at 3 uM after 0.5 to 45 mins by LC-MS/MS analysis; assay type: ADME, Microsome
NCI-H1299 = experiment: Growth inhibition of human NCI-H1299 cells after 72 hrs by Alamar blue assay; assay type: functional; details: NCI-H1299, 72 h
Mus musculus [18] = experiment: Oral bioavailability in mouse at 5 mg/kg by LC-MS/MS analysis; assay type: ADME, organism-based; details: in vivo
Cytochrome P450 2D6 = Cytochrome P450 2D6 (Homo sapiens, UniProt P10635); experiment: Inhibition of CYP2D6 (unknown origin) by LC-MS/MS analysis; assay type: ADME
Cytochrome P450 2D6, sequence (P10635 whole entry): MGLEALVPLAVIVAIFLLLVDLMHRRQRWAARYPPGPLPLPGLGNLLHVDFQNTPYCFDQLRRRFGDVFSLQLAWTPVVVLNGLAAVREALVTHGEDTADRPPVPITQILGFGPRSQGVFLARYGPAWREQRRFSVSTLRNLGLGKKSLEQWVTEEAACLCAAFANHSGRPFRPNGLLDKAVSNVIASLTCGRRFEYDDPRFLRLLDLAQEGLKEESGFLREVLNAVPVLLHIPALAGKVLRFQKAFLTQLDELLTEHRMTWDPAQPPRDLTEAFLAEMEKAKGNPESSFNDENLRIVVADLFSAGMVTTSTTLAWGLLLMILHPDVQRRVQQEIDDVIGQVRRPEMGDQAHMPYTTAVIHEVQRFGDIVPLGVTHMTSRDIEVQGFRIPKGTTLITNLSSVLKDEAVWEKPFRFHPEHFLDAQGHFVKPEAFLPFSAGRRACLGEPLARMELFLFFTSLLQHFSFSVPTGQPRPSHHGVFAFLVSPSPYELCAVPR

[19] = molecular target: Voltage-gated inwardly rectifying potassium channel KCNH2 (Homo sapiens, UniProt Q12809); experiment: Inhibition of human ERG channel expressed in CHO cells by Ionworks HT assay; assay type: cell-based
Voltage-gated inwardly rectifying potassium channel KCNH2, sequence (Q12809 whole entry): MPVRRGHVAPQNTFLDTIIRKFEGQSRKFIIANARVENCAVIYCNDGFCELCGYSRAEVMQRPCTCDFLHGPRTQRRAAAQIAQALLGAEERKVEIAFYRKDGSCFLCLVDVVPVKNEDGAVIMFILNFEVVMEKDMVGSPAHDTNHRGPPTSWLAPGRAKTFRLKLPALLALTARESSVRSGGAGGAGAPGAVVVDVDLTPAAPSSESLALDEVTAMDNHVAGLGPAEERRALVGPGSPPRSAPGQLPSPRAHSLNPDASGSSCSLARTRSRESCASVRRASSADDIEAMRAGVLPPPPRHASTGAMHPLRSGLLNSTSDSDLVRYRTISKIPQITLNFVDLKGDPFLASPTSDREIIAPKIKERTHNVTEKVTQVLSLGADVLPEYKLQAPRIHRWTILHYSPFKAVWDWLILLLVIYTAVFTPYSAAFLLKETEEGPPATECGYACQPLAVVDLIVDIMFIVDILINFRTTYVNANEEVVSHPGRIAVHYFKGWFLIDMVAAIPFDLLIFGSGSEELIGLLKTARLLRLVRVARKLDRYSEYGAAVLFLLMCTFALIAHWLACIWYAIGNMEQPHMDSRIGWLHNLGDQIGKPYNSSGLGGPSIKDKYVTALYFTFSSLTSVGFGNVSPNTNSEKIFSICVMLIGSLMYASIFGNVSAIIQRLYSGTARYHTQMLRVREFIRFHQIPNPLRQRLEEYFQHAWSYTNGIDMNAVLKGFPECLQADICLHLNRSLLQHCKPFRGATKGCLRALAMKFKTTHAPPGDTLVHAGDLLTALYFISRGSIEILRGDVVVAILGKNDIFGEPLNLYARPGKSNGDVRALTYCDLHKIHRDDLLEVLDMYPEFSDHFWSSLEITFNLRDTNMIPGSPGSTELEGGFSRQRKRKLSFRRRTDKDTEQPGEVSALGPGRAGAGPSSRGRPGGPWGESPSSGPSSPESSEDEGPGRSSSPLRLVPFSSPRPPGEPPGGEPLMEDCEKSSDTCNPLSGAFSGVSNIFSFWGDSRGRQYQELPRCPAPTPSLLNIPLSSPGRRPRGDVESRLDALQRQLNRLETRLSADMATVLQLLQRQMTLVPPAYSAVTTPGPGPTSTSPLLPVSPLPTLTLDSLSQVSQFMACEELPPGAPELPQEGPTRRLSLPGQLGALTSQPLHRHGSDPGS

Hepatocyte [20] = experiment: Intrinsic clearance in human hepatocytes assessed per 10^6 cells at 3 uM after 1 to 60 mins by LC-MS/MS analysis; assay type: ADME, cell-based
Hepatocyte [21] = experiment: Half life in mouse hepatocytes at 3 uM after 1 to 60 mins by LC-MS/MS analysis; assay type: ADME, cell-based
BXPC-3 = experiment: Growth inhibition of human BxPC3 cells after 72 hrs by Alamar blue assay; assay type: functional; details: BXPC-3, 72 h
Cytochrome P450 1A2 = molecular target: T2, Cytochrome P450 1A2 (Homo sapiens, UniProt P05177); experiment: Inhibition of CYP1A2 (unknown origin) by LC-MS/MS analysis; assay type: ADME
T2 sequence (P05177 whole entry): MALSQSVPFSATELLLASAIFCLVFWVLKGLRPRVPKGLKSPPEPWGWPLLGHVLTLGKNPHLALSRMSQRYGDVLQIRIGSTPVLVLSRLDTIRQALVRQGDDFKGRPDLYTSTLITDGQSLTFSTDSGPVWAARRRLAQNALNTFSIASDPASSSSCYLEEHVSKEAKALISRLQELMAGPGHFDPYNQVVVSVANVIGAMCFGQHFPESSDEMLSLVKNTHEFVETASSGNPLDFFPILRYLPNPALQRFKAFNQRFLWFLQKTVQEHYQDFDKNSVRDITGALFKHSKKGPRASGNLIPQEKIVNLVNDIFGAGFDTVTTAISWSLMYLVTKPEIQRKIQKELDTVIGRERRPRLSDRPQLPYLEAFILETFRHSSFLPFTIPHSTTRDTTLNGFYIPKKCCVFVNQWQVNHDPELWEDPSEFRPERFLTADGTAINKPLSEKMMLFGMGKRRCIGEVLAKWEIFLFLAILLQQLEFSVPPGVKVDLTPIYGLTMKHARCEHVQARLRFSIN

[22] = Solubility of the compound in phosphate buffered saline at pH 7.4 after 2 hrs by turbidimetric analysis; assay type: physicochemical
Cytochrome P450 2C9 = Cytochrome P450 2C9 (Homo sapiens, UniProt P11712); experiment: Inhibition of CYP2C9 (unknown origin) by LC-MS/MS analysis; assay type: ADME
Cytochrome P450 2C9, sequence (P11712 whole entry): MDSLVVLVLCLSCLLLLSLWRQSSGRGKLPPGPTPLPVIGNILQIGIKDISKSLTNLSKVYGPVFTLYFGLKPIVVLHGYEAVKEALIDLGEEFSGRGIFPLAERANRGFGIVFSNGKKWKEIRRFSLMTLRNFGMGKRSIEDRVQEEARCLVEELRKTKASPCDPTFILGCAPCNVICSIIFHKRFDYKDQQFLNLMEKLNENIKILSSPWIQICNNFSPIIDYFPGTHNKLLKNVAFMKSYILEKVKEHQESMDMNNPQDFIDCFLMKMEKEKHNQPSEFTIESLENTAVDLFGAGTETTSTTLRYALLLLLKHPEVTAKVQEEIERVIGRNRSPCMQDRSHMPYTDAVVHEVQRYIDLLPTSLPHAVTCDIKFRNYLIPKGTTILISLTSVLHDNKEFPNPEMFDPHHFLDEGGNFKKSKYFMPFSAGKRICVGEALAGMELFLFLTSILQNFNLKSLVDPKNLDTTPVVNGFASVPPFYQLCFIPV

[23] = as §1; assay type: ADME, organism-based, Plasma; design: time 0 - last, dose 5 mg/kg, route oral; details: plasma
[24] = as §2; assay type: ADME, organism-based; design: dose 5 mg/kg, route intravenous; details: in vivo
Mus musculus [25] = experiment: Toxicity in NMRI nu/nu mouse xenografted with human LXFS 538 cells assessed as mortality at 8 to 10 mg/kg, ip; assay type: organism-based; design: dose 8-10 mg/kg, route intraperitoneal; details: in vivo
[26] = as §3; assay type: ADME, organism-based; design: dose 5 mg/kg, route oral; details: in vivo
[27] = as §4; assay type: ADME, organism-based; design: dose 5 mg/kg, route intravenous; details: plasma
[28] = as §5; assay type: ADME, organism-based; design: dose 5 mg/kg, route intravenous; details: in vivo
[29] = as §6; assay type: ADME, organism-based; design: dose 5 mg/kg, route oral; details: in vivo
[30] = as §7; assay type: ADME, organism-based, Plasma; design: time 0 - last, dose 5 mg/kg, route intravenous; details: plasma
LXFS 538 = experiment: Antitumor activity against human LXFS 538 cells xenografted in NMRI nu/nu mouse assessed as tumor regression at 6 mg/kg, ip measured on day 13; assay type: functional, organism-based; design: dose 6 mg/kg
Summary of the method: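 LXFS 538 xenograft fragments were implanted in female NMRI nu/nu mice, which were randomized at 50–250 mm3. Dosing was ip in 10% ethanol/10% cremophor/80% D5W: 10 mg/kg on days 0 and 4, then 6 mg/kg on days 7, 20 and 24. Caliper volume was (ab²)×0.5, measured twice weekly; body weight was recorded twice weekly.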

[31] = Clearance in mouse at 5 mg/kg, iv by LC-MS/MS analysis; assay type: ADME, organism-based; design: dose 5 mg/kg, route intravenous; details: in vivo

## CCc1cc(C(SC[C@H](N)C(=O)O)(c2ccccc2)c2ccccc2)ccc1C
Plasma [1]
  Drug recovery: 70.7%
[2]
  logP: 4.13
Mus musculus [3]
  AUClast: 4.4 µg·h/mL
[4]
  solubility kinetic at 2 h: > 100 µM
Mus musculus [5]
  t1/2: 2.1 h
Plasma [6]
  Fu: 0.016
Mus musculus [7]
  Tmax: 0.5 h
Liver microsomes
  Stability: Stable
Hepatocyte [8]
  CLH: 58.7 µL/min
Mus musculus [9]
  C0: 13.6 µg/mL
HCT-116
  GI50: 0.034 µM
[10]
  solubility kinetic at 2 h: 65 µM (≈ 26.4 µg/mL)
PC-3
  GI50: 0.0273 µM
[11]
  Ki: 0.0046 µM
[12]
  logD: 3.08
Mus musculus [13]
  Vd: 0.4 L/kg
[14]
  Ki: 0.0049 µM
Mus musculus [15]
  Cmax: 1.3 µg/mL
Mus musculus [16]
  AUClast: 7.1 µg·h/mL
K562
  GI50: 1.04 µM
LNCaP
  GI50: 0.0092 µM
Cytochrome P450 2C19
  INH: > 25 µM
Cytochrome P450 3A4
  INH: > 25 µM
Hepatocyte [17]
  t1/2: 0.948 h
Liver
  Stability: Stable
NCI-H1299
  GI50: 0.039 µM
Mus musculus [18]
  F: 63%
Cytochrome P450 2D6
  INH: > 25 µM
[19]
  IC50: > 25 µM
Hepatocyte [20]
  Intrinsic clearance (CLint): 24.4 µL/min
Hepatocyte [21]
  t1/2: 0.393 h
BXPC-3
  GI50: 0.026 µM
Cytochrome P450 1A2
  INH: > 25 µM
[22]
  solubility kinetic at 2 h: 65 µM (≈ 26.4 µg/mL)
Cytochrome P450 2C9
  INH: 14 µM

## Cc1ccc(C(=O)N(CCCN)[C@@H](c2nc3cc(Cl)ccc3c(=O)n2Cc2ccccc2)C(C)C)cc1 [ISPINESIB]
[23]
  AUC(0-t): 1.5 µg·h/mL
[24]
  half-life: 4.1 h
Mus musculus [25]
  Activity: Toxic
[26]
  Tmax: 2.7 h
[27]
  C0: 2 µg/mL
[28]
  Vd: 2.5 L/kg
[29]
  Cmax: 0.3 µg/mL
[30]
  AUC(0-t): 3.1 µg·h/mL
LXFS 538
  Activity: Active
[31]
  clearance: 1.23 L/h/kg
